dFosB act – mouse delta FosB homodimer activation; 340,000 compounds, 0.99% hits; purified delta FosB, TAMRA-CDK5 oligo fluorescence polarization; percent of positive-control signal above neutral wells; P13346; AID 493131; activation, % at 25 µM;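 active = mean activation above about 17%, with every replicate also reaching it, limit read from the data, passing the limit was not always enough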
Target sequence (P13346 whole entry, looked up): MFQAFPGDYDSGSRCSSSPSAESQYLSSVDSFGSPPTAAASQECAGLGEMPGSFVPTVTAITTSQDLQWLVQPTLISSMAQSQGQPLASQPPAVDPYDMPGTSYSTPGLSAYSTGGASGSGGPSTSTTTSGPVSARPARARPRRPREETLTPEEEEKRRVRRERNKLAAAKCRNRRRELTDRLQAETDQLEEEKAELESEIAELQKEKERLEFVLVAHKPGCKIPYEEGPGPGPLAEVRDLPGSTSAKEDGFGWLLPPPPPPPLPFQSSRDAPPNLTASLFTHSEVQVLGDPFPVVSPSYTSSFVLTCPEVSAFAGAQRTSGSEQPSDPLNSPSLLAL
VIM-2 inh – inhibitors of Pseudomonas aeruginosa VIM-2 metallo-beta-lactamase. purified VIM-2, nitrocefin hydrolysis, epi-absorbance fluorescence. inhibition, % at 5.6 µM. 290,000 compounds, 0.89% hits. AID 1527;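 active = inhibition above the mean of all tested compounds plus 3 SD, cutoff set per screening run, cut at about 7.5% in these data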;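 also: red hydrolysis product quenches plate fluorescence so inhibitors raise well fluorescence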
IMP-1 inh – blocks Pseudomonas aeruginosa IMP-1 metallo-beta-lactamase; purified IMP-1, nitrocefin hydrolysis, epi-absorbance fluorescence; inhibition, % at 5.6 µM; 290,000 compounds, 0.45% hits; AID 1556;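 active = inhibition above the mean plus 3 SD of all compounds in the same screening run, cut at about 4.5% in these data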
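assay system = purified recombinant IMP-1 metallo-beta-lactamase enzyme | schedule = 15 min preincubation plus 25 min reaction at 25 °C | signal = Epi-absorbance fluorescence, 480 nm excitation, 530 nm emission | read-out basis = percent inhibition from optical density relative to buffer-blank wells | controls = IMP-1 with DMSO as 0%, enzyme-free DMSO as 100%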
HTR2A ag – mouse HTR2A agonism via beta-arrestin recruitment; CHO-K1 mHTR2A beta-arrestin complementation, luminescence; percent of 30 µM serotonin response; 360,000 compounds, 0.66% hits; activation, % at 7.6 µM; AID 624169;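 active = activation above a run cutoff, the mean activation of all tested compounds plus 3 SD, cut at about 14% in these data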
MOR ag counter – counter-screen for mouse HTR2A agonists: human mu opioid receptor agonists; shares compounds with HTR2A ag; 2,300 compounds, 5.3% hits; activation, % at 9.3 µM; U2OS OPRM1 beta-arrestin PathHunter, luminescence; DMSO 0%, DAMGO 9.3 µM 100%; AID 624380;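 active = mean activation above the mean of DMSO-only wells plus 3 SD, cut at about 0.5% in these data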
HTR2A ag conf – confirmation of mouse HTR2A serotonin receptor agonists; shares compounds with HTR2A ag; CHO-K1 PathHunter beta-arrestin recruitment, luminescence; DMSO 0%, 30 µM serotonin 100%; activation, % at 7.6 µM; 2,300 compounds, 19% hits; AID 624381;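 active = mean activation across triplicates above the hit threshold derived in the original primary screen, cut at about 15% in these data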
A number is an active result; n = inactive; x = not tested or not shown. A selection: hits, their analogues and other compounds. The true share with any hit is near 2.5%.

SMILES	dFosB act	VIM-2 inh	IMP-1 inh	HTR2A ag	MOR ag counter	HTR2A ag conf
Cn1c(-c2ccccc2)c(Sc2ccccc2)c2cc(-c3ccc4cc[nH]c4c3)ccc21	x	x	x	n	x	x
c1ccc2c(c1)[nH]c1c(N3CCSCC3)ncnc12	n	n	n	15.0	n	n
O=C(O)/C=C/C(=O)N1CCN(c2cccc(Cl)c2)CC1	n	n	n	31	n	n
CC1(c2nnnn2-c2ccc3c(c2)OCCO3)CCC(=O)N1CCc1c[nH]c2ccccc12 (stereo not drawn)	x	x	x	n	x	x
COc1cc(C)nc(Oc2ccc(=O)n(C)n2)n1	n	n	n	15.2	n	n
Cc1ccc(SCn2nnc3ccccc3c2=O)c(C)c1	n	n	n	25	n	n
CCN(C[C@H]1N[C@@](C)(C(=O)OC)[C@H]2C(=O)N(C)C(=O)[C@@H]12)C(=O)Nc1ccc(Cl)cc1	n	x	x	37.0	n	n
COC(=O)CC1C(=O)NCCN1C(=O)c1ccc(Cl)cc1 (stereo not drawn)	n	n	n	n	x	x
O=[N+]([O-])c1ccc2ncnc(N3CCN(Cc4ccc5c(c4)OCO5)CC3)c2c1	n	n	n	31	n	73
O=C(CCCOc1ccccc1)NNC(=O)c1ccncc1	n	x	x	n	x	x
NC(=O)Cn1nc(C(F)(F)F)c2c1CCCC2	n	n	n	40.0	n	n
COc1cccc(CNC(=O)c2nnn(CC(=O)Nc3cccc(C)c3)c2N)c1	n	n	n	18	n	n
COc1ccc(/C(C)=N/NC(=O)c2nnn(-c3nonc3N)c2-c2cccs2)cc1OC	n	n	n	n	x	x
O=C(Nc1ccn(CCCNC2CCN(Cc3ccccc3)CC2)c(=O)n1)OCc1ccccc1	x	x	x	n	x	x
O=C1C(=O)c2ccccc2C(O)=C1c1cccc([N+](=O)[O-])c1	n	n	n	20	n	n
O=C(OCC1COC(c2ccccc2)(c2ccccc2)O1)c1ccccc1 (stereo not drawn)	n	x	x	n	x	x
COc1cc(Cl)c(S(=O)(=O)N2CCOCC2)cc1Cl	n	n	n	15	n	n
O=C(Cn1cncn1)N/N=C/c1ccncc1	n	n	n	23.1	n	n
Cc1ccc(F)cc1C(=O)N1CCCC(c2cc(C(=O)NCc3ccc(F)cc3)no2)C1 (stereo not drawn)	x	x	x	n	x	x
COC(=O)c1c(-c2c(Cl)cccc2Cl)noc1C(=O)NN	n	n	n	n	x	x
CCc1ccccc1NS(=O)(=O)Cc1ccccc1	n	n	n	n	x	x
COc1ccccc1CNC(=O)CN(c1ccc(C)cc1)S(=O)(=O)c1c(C)noc1C	n	n	n	17.2	n	n
Cc1c(NC(=O)C(C)Oc2ccc(Br)cc2)c(=O)n(-c2ccccc2)n1C (stereo not drawn)	n	x	x	n	x	x
C[C@@H]1CN([C@@H](C)CO)S(=O)(=O)c2ccc(Br)cc2O[C@H]1CN(C)Cc1ccncc1	x	x	x	n	x	x
O=C(Nc1ccc2oc(-c3ccccc3Cl)nc2c1)c1ncn[nH]1	n	n	n	n	x	x
SMILES	dFosB act	VIM-2 inh	IMP-1 inh	HTR2A ag	MOR ag counter	HTR2A ag conf
O=C(N/C(=C\c1cccs1)C(=O)N1CCOCC1)c1cccs1	n	n	n	n	x	x
CCOc1ccccc1C(=O)NCC(=O)NCC(C)(C)N1CCOCC1	n	x	x	n	x	x
CN(C(=O)c1ccc(NC(=O)Cc2cccc(NC(=O)C3CCN(C(=O)C4CCCC4)CC3)c2)cc1)C1CCCC1	n	x	x	n	x	x
Cc1ccc(C(=O)OCc2nnc(-c3ccccc3)o2)cc1S(=O)(=O)N1CCOCC1	n	x	x	n	x	x
Cc1[nH]c2ccccc2c1C(=O)COC(=O)C1CC(O)CN1S(=O)(=O)c1ccc(Cl)cc1 (stereo not drawn)	n	x	x	14.8	n	n
CCOC(=O)c1[nH]c(C)c(C(=O)OCC(=O)N(Cc2ccccc2)C(C)C)c1C	n	x	x	19.6	n	n
CCN(C(=O)c1cc2c(=O)n3ccccc3nc2s1)C1CCCCC1	n	n	n	n	x	x
O=C(Nc1ccccc1)Nc1nc(-c2ccc(Cl)cc2)cs1	n	n	n	n	x	x
CN(C)c1ccc(O)c2c1CC1CC3[C@@H](N(C)C)C(=O)C(C(N)=O)C(=O)[C@]3(O)C(=O)C1C2=O (stereo partly drawn)	n	x	x	67	n	153
O=C(Nc1ccc(-c2noc(CCc3ccccc3)n2)cc1)c1cccnc1	n	n	n	n	x	x
Cc1c(N2C(=O)c3ccccc3C2=O)c(=O)n(-c2ccccc2)n1C	n	n	n	n	x	x
Cc1cccc(C2(c3cccc(C)c3)CC2C(=O)Nc2ccc([N+](=O)[O-])cc2O)c1 (stereo not drawn)	n	n	n	n	x	x
CCOC(=O)N1CCC(N2C(=O)c3ccc(C(=O)NCCOC)cc3C2=O)CC1	n	n	n	n	x	x
CC1CCCCN1CCNC(=O)C1CCN(S(=O)(=O)N2CCCCC2)CC1 (stereo not drawn)	n	n	n	15	n	n
CC(=O)Nc1ccc(S(=O)(=O)NC2C3(C)CCC(C3)C2(C)C)cc1 (stereo not drawn)	n	n	n	n	x	x
CCOC(=O)C1(C)Oc2ccccc2C(c2ccc(OC)cc2)=C1C(=O)OC (stereo not drawn)	n	x	x	n	x	x
CC(=O)N1CCN(c2ccc(S(=O)(=O)NCCN(C(C)C)C(C)C)cc2[N+](=O)[O-])CC1	n	n	n	n	x	x
CC(=O)C12OC1CC1C3CCC4=CC(=O)CCC4(C)C3CCC12C (stereo not drawn)	n	n	n	16	n	n
Cc1ccn2cc(CNS(=O)(=O)c3ccc4c(c3)OCCO4)nc2c1	n	n	n	26	n	n
COc1ccc(N2CC(C(=O)Nc3ccc(S(=O)(=O)N4CCCC4)cc3)CC2=O)cc1 (stereo not drawn)	n	n	n	15	n	n
C[C@H](CO)N1C[C@H](C)[C@H](CN(C)Cc2cncnc2)Oc2cc(Br)ccc2S1(=O)=O	x	x	x	18	n	n
CCn1c(N2CCN(S(=O)(=O)c3ccc(OC)cc3)CC2)nc2ccccc21	n	n	n	17	n	44
COC(=O)[C@@]1(Sc2ccc(C)cc2)CC(=O)N[C@@H]1c1ccc(C(F)(F)F)cc1	x	x	x	15	0.8	n
COc1ccc(NC(=O)Cn2nnc(C(=O)NCc3cccs3)c2N)cc1	n	n	n	15	n	n
C/C=C/C(=O)OCC(=O)Nc1nc2ccc(C)cc2s1	n	n	n	26	n	n
C=C(C)c1cccc(C(C)(C)NC(=O)Nc2ccc(Cl)cn2)c1	n	n	n	30	n	18
c1cnc(N2CCN(Cc3c[nH]c4ccccc34)CC2)nc1	n	n	n	29	n	93
C[C@H]1CN([C@@H](C)CO)C(=O)c2cc(/C=C/c3ccccc3)cnc2O[C@H]1CN(C)C(=O)c1cccc(F)c1	x	x	x	17	n	n
Cc1cc(NC(=O)c2ccc3sc([C@@H]4O[C@H](CO)[C@H](O)[C@H](O)[C@H]4O)nc3c2)no1	x	x	x	21	n	n
Cc1ccc(S(=O)(=O)NCc2ccccc2)cc1C(=O)NCc1ccccn1	n	n	n	n	x	x
